The data set can be described thus: Toxicity liver stage against HepG2, at 10uM. Type of data set: cell-based. Also noted: test concentration 10 uM, cell line HepG2-A16-CD81EGFP. Conditions: human, HepG2-A16-CD81EGFP cells; read-out: INHIBITION
An outline of the steps: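 Uninfected HepG2-A16-CD81EGFP cells, 3 × 10^3 per well, 1536-well, plated on prespotted compound at 10 μM final, parasite-free screening media added to match infected plates; puromycin 10 μM positive, DMSO 0.5% negative; run in parallel with 48 h PbLuc assay at 37 °C, 5% CO2; viability by CellTiter-Glo luminescence, normalized to controls.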
Regarding `CC(=O)N1C[C@@H](F)[C@@H](OCc2nc3ccc(C#N)cc3[nH]2)C1`, the cytotoxicity at 10 µM is -0.302%.

For `COc1cccc(CN2CCCCCC2c2sccc2C)c1O` (configuration not stated), the cytotoxicity at 10 µM came out at 7.18%.

Take `CC(C)C(=O)N1CCC(C2C(=O)Nc3ccccc32)CC1` (configuration not stated): the cytotoxicity at 10 µM was -1.54%. With `CCN1C(=O)CCCC12CCCN(C(=O)c1occc1C)C2` (configuration not stated), the cytotoxicity at 10 µM was 2.88%. In the case of `CCc1nnc2sc(-c3cc(C(C)C)n[nH]3)nn12`, the cytotoxicity at 10 µM is -7.37%. `COc1ccccc1-c1ccnc2nc(N3CCCCC3)[nH]c(=O)c12`: the cytotoxicity at 10 µM stood at 7.36%.

As to `Cn1nc(C(=O)NCc2cccs2)c2c1CCS(=O)(=O)C2`, the cytotoxicity at 10 µM is -0.328%. Regarding `CCOc1ccc(N2CCCN=C2NC(=O)c2cccc(Cl)c2)cc1`, the cytotoxicity at 10 µM is -10.1%. As to `O=C(Cn1cccn1)N1CCC(c2nnc(-c3ccsc3)o2)CC1`, the cytotoxicity at 10 µM amounted to 6.88%. With `CC(=O)N1CCN(c2cc(C)ncn2)CC(CO)C1` (configuration not stated), the cytotoxicity at 10 µM came to 2.94%. As to `CC(=O)Nc1nc(C2CCN(C(C)C)CC2)cs1`, the cytotoxicity at 10 µM was -3.3%.

In the case of `Cc1ccc(C(=O)N2CCC[C@@H]2Cn2nnc3c(O)nc(C)nc32)cc1`, the cytotoxicity at 10 µM was -10.3%. On to `Cc1cc(-c2cc(F)ccc2C(=O)O)nc(C2CCCN(C)C2)n1` (configuration not stated), for which the cytotoxicity at 10 µM was -11.4%. Under `Cc1cccc(CN2CCC(c3nnc(-c4scnc4C)o3)CC2)c1` stands -3.8%; under `CC(C)NC(=O)N1CCn2c(nnc2C2CCCN2)C1` (configuration not stated), -1.32%; under `CS(=O)(=O)N1CC2(CCCN2Cc2ccc(Cl)cc2)Cc2ccccc21` (configuration not stated), 17%. For the compound `COCC(=O)N1CCN(C(C)C(=O)NC(C)C)CC1` (configuration not stated), the cytotoxicity at 10 µM stood at 1.06%. For the compound `Cc1noc(CNc2cc3c(cc2Cl)OCCCO3)n1`, the cytotoxicity at 10 µM is -1.49%. With `O=C(NCCCC(=O)N1Cc2ccccc2C1)NCc1ccsc1`, the cytotoxicity at 10 µM was -15%.

With `CCN(CC)S(=O)(=O)c1ccc(OC)c(NC(=O)CSC)c1`, the cytotoxicity at 10 µM is -10%. Regarding `CCCN1CCCC1c1nc(Cc2ccc(F)cc2)no1` (configuration not stated), the cytotoxicity at 10 µM is -2.74%. For `Cc1nc(-c2ccco2)ccc1C(=O)NCCN1CCN(C)CC1`, the cytotoxicity at 10 µM turned out to be 3.88%.

On to `CC(=O)Cn1cc(C#N)c(=O)c2cc(Br)ccc21`, for which the cytotoxicity at 10 µM was -7.06%. The value for `CC1CCCN(C(=O)Nc2ccc(F)c(C(N)=O)c2)C1` (configuration not stated) was -7.48%; that for `Cc1cc(N2CCCC2c2nnc3n2CCCCC3)nc(C)n1` (configuration not stated) was 9.59%; that for `CS(=O)(=O)NC1CCN(CCc2ccccc2)CC1` was -1.76%. As for `CCc1nsc(NC2CC(=O)N(C(C)(C)C)C2)n1` (configuration not stated), the cytotoxicity at 10 µM was 5.6%. `CN(C)CC1CN(Cc2cc(Cl)cc3cccnc23)CCO1` (configuration not stated): the cytotoxicity at 10 µM amounted to 5.26%.

Consider `COCc1nc(C(=O)N2CCN(Cc3ccsc3)CC2)cs1`, for which the cytotoxicity at 10 µM is -0.684%.

Turning to `Cc1nc(CNC(=O)N2CCCC(c3ncc[nH]3)C2)sc1C` (configuration not stated), the cytotoxicity at 10 µM is -0.331%. In the case of `Cc1cc(C)c(CNC(=O)NCc2nnc3n2CCC3)c(=O)[nH]1`, the cytotoxicity at 10 µM came out at 22.1%. Under `Cn1cc(C(O)CNC(=O)Nc2cc(F)ccc2-n2cccn2)cn1` (configuration not stated) stands 1.01%. The value for `CSC(CNS(=O)(=O)c1cnn(C)c1)c1cccc(Cl)c1` (configuration not stated) was 4.63%; that for `Cc1nc(C2CCCN(C(=O)CCCOc3cccc(F)c3)C2)no1` (configuration not stated) was 9.91%; that for `Cc1ccc(-c2nc(CN3CCOC(c4ccccc4)C3)cs2)o1` (configuration not stated) was -8.11%. As for `CN(CCCC#N)C1CCCN(Cc2noc(C3CC3)n2)C1` (configuration not stated), the cytotoxicity at 10 µM is -14.5%. The value for `CN1CCN(CCCNC(=O)c2cc(Cl)c3c(c2)OCO3)CC1` was -16.7%; that for `C[C@H]1CN(C(=O)c2cccnc2)C[C@@]12CCN(CCN1CCCC1)C2=O` was -4.71%.

`CNc1nc2c(s1)C(=O)CN(C(=O)NCCc1ccccc1)C2`: the cytotoxicity at 10 µM is -7.38%. Take `CC(C)[C@H](NS(C)(=O)=O)C(=O)NCc1cc(-c2ccco2)n[nH]1`: the cytotoxicity at 10 µM was -9.13%. The value for `CC(C)SCCn1ccc2[nH]c(=O)c(C#N)cc2c1=O` was 3.18%; that for `O=C1OC2(CCN(C(=O)C3NCCc4[nH]cnc43)CC2)c2ccccc21` (configuration not stated) was -7.05%; that for `COc1cccc([C@H]2CN(C(=O)c3cc(C)on3)C[C@@H]2N)c1` was 3.14%. As for `Cc1nn(CCN2CCSCC2)cc1CNCc1ccccn1`, the cytotoxicity at 10 µM amounted to 2.28%. The value for `CCOCc1nc2c(c(N(C)Cc3nonc3C)n1)CCNCC2` was 6.7%; that for `N#Cc1cccc(N2CCCC(CO)(Cc3ccccc3F)C2)n1` (configuration not stated) was 1.54%. With `CC(C)(CN1CCC(Cc2ccc(CO)cc2)C1)N1CCOCC1` (configuration not stated), the cytotoxicity at 10 µM is -2.71%. `CCc1c(C)nn(CCNC(=O)c2csc(C)n2)c1C`: the cytotoxicity at 10 µM was -2.78%.

With `CN(C)S(=O)(=O)N1CCOCC1CC(=O)NCCOc1ccccc1` (configuration not stated), the cytotoxicity at 10 µM was 2.38%. For the compound `CCc1nnc(CN(CC)C(=O)C2CC(=O)N(Cc3cccnc3)C2)o1` (configuration not stated), the cytotoxicity at 10 µM is 2.3%. For the compound `Cc1cc(CC(C)NC(=O)c2cccc(CC3CCNCC3)c2)[nH]n1` (configuration not stated), the cytotoxicity at 10 µM is 11.1%.

For the compound `Cc1c(Cn2ccnc2-c2cc(CN(C)C)cs2)cnn1C`, the cytotoxicity at 10 µM is -0.309%. Regarding `COCCc1noc(CNC2CCSC2)n1` (configuration not stated), the cytotoxicity at 10 µM is -15%.

As for `Nc1nccc(N2CCC(Cc3ccccc3Cl)(C(=O)O)CC2)n1`, the cytotoxicity at 10 µM was -21.8%.

Regarding `OCCOCCN1CCCC1c1nc2cc(F)ccc2[nH]1` (configuration not stated), the cytotoxicity at 10 µM was -17.5%. Turning to `Cc1nc(CCN(C)C(=O)C2COc3ccccc3C2)no1` (configuration not stated), the cytotoxicity at 10 µM is -19.7%. The value for `CCCNC(=O)c1ccc(NC(=O)c2cccc(OCC)c2)cc1` was -10.5%. With `Cc1csc(Nc2nccnc2C2CCCN2C(=O)C(C)C)n1` (configuration not stated), the cytotoxicity at 10 µM was found to be 1.3%.

Consider `CSc1ccc(C(=O)N2CCOCC2c2c(C)nn(C)c2C)o1` (configuration not stated), for which the cytotoxicity at 10 µM was -2.12%. As to `N#Cc1ccsc1NC(=O)CN1CCn2c(nnc2C2CC2)C1`, the cytotoxicity at 10 µM was -14.5%. For the compound `Clc1ccc(CN2CCCC2Cn2cncn2)c2ncccc12` (configuration not stated), the cytotoxicity at 10 µM was -9.66%. As to `Cc1[nH]ncc1C(=O)N1CCCC(c2ccn[nH]2)C1` (configuration not stated), the cytotoxicity at 10 µM came out at 0.23%. As for `Cn1cnc2c1CCN(Cc1csc(-c3ccccc3)n1)C2`, the cytotoxicity at 10 µM is -1.04%. With `CC(C(=O)N1CCN(Cc2ccc(C#N)cc2)CC1)n1ccnc1` (configuration not stated), the cytotoxicity at 10 µM was -9.71%.

Take `Cn1ccnc1CN1CCN(CCOc2cccc(C#N)c2)CC1`: the cytotoxicity at 10 µM was -18%.

Regarding `CN(CC(=O)N1CCCCC1Cn1cccn1)Cc1ccccc1` (configuration not stated), the cytotoxicity at 10 µM is -3.99%. In the case of `c1ncn(CC2CCCN2Cc2csc(C3CCCCC3)n2)n1` (configuration not stated), the cytotoxicity at 10 µM worked out at 1.77%.

In the case of `O=C1C(NS(=O)(=O)c2ccc(F)cc2)CCN1Cc1ccccc1` (configuration not stated), the cytotoxicity at 10 µM was -3.48%.

`CC(Cn1cccn1)NC(=O)NCc1ccnc(OC2CCCC2)c1` (configuration not stated): the cytotoxicity at 10 µM is -4.59%. As for `CCC(C)NC(=O)c1cc(Br)c2c(c1)OCCO2` (configuration not stated), the cytotoxicity at 10 µM is -14.3%. Regarding `O=C(CN1CCOC(CNc2cccnn2)C1)NCc1ccccn1` (configuration not stated), the cytotoxicity at 10 µM is -0.945%. For the compound `Cc1cnn(CC2CCCN2Cc2noc(-c3ccccc3)n2)c1` (configuration not stated), the cytotoxicity at 10 µM amounted to 0.441%. As to `COc1ccc(COCC(O)CNC(=O)c2cccc(OC)c2)cc1` (configuration not stated), the cytotoxicity at 10 µM was -9.05%. As for `CNC(=O)C1CCN(C(=O)NCCc2ccc(Cl)s2)CC1`, the cytotoxicity at 10 µM is -12.3%.

For the compound `O=C(O)c1cc(S(=O)(=O)Nc2ccc(F)cc2Cl)cc2c1OCCO2`, the cytotoxicity at 10 µM is -8.12%.

As for `CCc1cccc(N2CCC(NC(=O)c3ccncc3)CC2)c1`, the cytotoxicity at 10 µM was -13.9%. Turning to `O=C(NCC(=O)N1CCCC(c2ccccc2)CC1)c1ccoc1` (configuration not stated), the cytotoxicity at 10 µM was -4.31%. With `CCC(O)CN1CCN(C(=O)c2sccc2C(C)C)CC1` (configuration not stated), the cytotoxicity at 10 µM worked out at 6.89%. As for `NC(=O)c1csc(C(=O)N2CCCC(n3cccn3)C2)c1` (configuration not stated), the cytotoxicity at 10 µM is -2.77%. For `NC(=O)c1ccc(C(=O)N2CCCC(n3ccnc3)C2)s1` (configuration not stated), the cytotoxicity at 10 µM was -20.5%. In the case of `Cc1noc(C)c1C(=O)NCC(c1ccc(F)cc1)N(C)C` (configuration not stated), the cytotoxicity at 10 µM is -0.0707%. Under `COCCN1CCC(N(Cc2noc(C3CC3)n2)C(C)=O)C1` (configuration not stated) stands -12.4%. In the case of `Cc1cccc(-c2ccc(C(=O)NCCN(C)C3CC3)c(=O)[nH]2)c1`, the cytotoxicity at 10 µM is -6.81%. The value for `Cc1ccccc1CC(=O)N(C)C1CCCC1` was 6.33%; that for `COc1ccc(Br)c(C(=O)N2CCC(c3n[nH]c(C4CC4)n3)CC2)c1` was -1.44%; that for `CCC1CN(CCNC(C)=O)CCN1CCOC` (configuration not stated) was -3.09%. As for `CCn1cnnc1CNC(=O)N1CCN(Cc2ccccc2)CC1`, the cytotoxicity at 10 µM was -1.3%. On to `COc1c(C2CCCN2C(=O)c2cccc(C(N)=O)c2)c(C)nn1C` (configuration not stated), for which the cytotoxicity at 10 µM was found to be 0.192%. For `Cc1cc(CN2CCN(C(=O)c3sccc3C(C)C)CC2)no1`, the cytotoxicity at 10 µM was -0.962%. Regarding `O=C(C1=CCCC1)N1CCC[C@]2(C[C@@H](Oc3ncccc3F)CO2)C1`, the cytotoxicity at 10 µM was -15.5%. On to `Cc1cccc(CN2C[C@@H]3CN(C(=O)c4ccco4)C[C@@H]3C2=O)n1`, for which the cytotoxicity at 10 µM is -0.42%. Consider `CC(=O)N1CC(=O)N(c2cnn(C)c2)CC12CCN(Cc1ccsc1)C2` (configuration not stated), for which the cytotoxicity at 10 µM was -17.6%. On to `Cc1c(F)cccc1S(=O)(=O)NC(C)(C)CN`, for which the cytotoxicity at 10 µM is 0.926%. On to `C[C@@H]1CN(Cc2ccoc2)C[C@]12CCN(CC(=O)N(C)C)C2=O`, for which the cytotoxicity at 10 µM is 2.11%.

As for `CC(=O)N1[C@H](CN(C)C)C[C@@H]2CN(C(=O)c3cncc(C)c3)CC[C@@H]21`, the cytotoxicity at 10 µM amounted to 3.76%. For `CS(=O)(=O)N1CCO[C@@H]2CCN(Cc3ccncc3)CC[C@H]21`, the cytotoxicity at 10 µM stood at 1.15%. Regarding `COc1cc(N2CCO[C@H]3[C@@H](Oc4cccnc4)CC[C@@H]32)ncn1`, the cytotoxicity at 10 µM was -3.33%.

The values above are taken from ChEMBL document CHEMBL4513216, “Probing the Open Global Health Chemical Diversity Library for Multistage-Active Starting Points for Next-Generation Antimalarials” (ACS Infect Dis, 2020).
